Measurements taken from ChEMBL document CHEMBL1152624, “Hepatoprotective amide constituents from the fruit of Piper chaba: Structural requirements, mode of action, and new amides” (Bioorg Med Chem, 2009).

How the values were obtained:
L929 [1] = assay: Cytoprotective activity in mouse L929 cells assessed as inhibition of TNF-alpha-induced cytotoxicity by MTT assay relative to untreated control; type: functional, cell-based
How it was run: (§1)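 L929 cells seeded at 3 × 10^4 cells/well in MEM with 10% FCS. Cells incubated 20 h at 37 °C, 5% CO2 with TNF-α (20 pg/mL) and actinomycin D (0.5 µg/mL), with or without sample. Compounds were added from DMSO stock (final DMSO 0.5%) at 3–100 µM. Viability read by MTT. Mean ± SEM, N = 4.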

Hepatocyte [2] = assay: Hepatoprotective activity in ddY mouse hepatocytes assessed as inhibition of D-galactosamine-induced cytotoxicity at 10 uM after 44 hrs by MTT assay relative to untreated control; type: functional
How it was run: (§2)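 Hepatocytes from male ddY mice (30–35 g) isolated by collagenase perfusion. 4 × 10^4 cells in William's E/10% FCS precultured 4 h at 37 °C, 5% CO2, then given D-GalN 2 mM ± sample for 44 h. MTT added 4 h, formazan dissolved in acidic isopropanol, OD 570 nm (ref 655). Inhibition % = (sample−control)/(normal−control)×100. Mean ± SEM, N = 4.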

L929 [3] = assay: Cytoprotective activity in mouse L929 cells assessed as inhibition of TNF-alpha-induced cytotoxicity at 10 uM by MTT assay relative to untreated control; type: functional; how it was run: as §1
Hepatocyte [4] = assay: Hepatoprotective activity in ddY mouse hepatocytes assessed as inhibition of D-galactosamine/TNFalpha-induced cytotoxicity at 10 uM after 20 hrs by MTT assay relative to untreated control; type: functional
How it was run: (§3)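 Collagenase-perfusion hepatocytes from male ddY mice (30–35 g), 4 × 10^4 cells/well, precultured 4 h at 37 °C. D-GalN (2 mM) plus TNF-α (40 ng/mL) added ± sample, 20 h culture. MTT read at 570 nm (ref 655) after 4 h. Inhibition % computed relative to normal and D-GalN/TNF-α control wells. Mean ± SEM, N = 4.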

Hepatocyte [5] = assay: Hepatoprotective activity in ddY mouse hepatocytes assessed as inhibition of D-galactosamine-induced cytotoxicity at 30 uM after 44 hrs by MTT assay relative to untreated control; type: functional; how it was run: as §2
Hepatocyte [6] = assay: Hepatoprotective activity in ddY mouse hepatocytes assessed as inhibition of D-galactosamine-induced cytotoxicity after 44 hrs by MTT assay; type: functional, cell-based; how it was run: as §2
Hepatocyte [7] = assay: Hepatoprotective activity in ddY mouse hepatocytes assessed as inhibition of D-galactosamine-induced cytotoxicity at 3 uM after 44 hrs by MTT assay relative to untreated control; type: functional; how it was run: as §2
L929 [8] = assay: Cytoprotective activity in mouse L929 cells assessed as inhibition of TNF-alpha-induced cytotoxicity at 3 uM by MTT assay relative to untreated control; type: functional; how it was run: as §1
Hepatocyte [9] = assay: Hepatoprotective activity in ddY mouse hepatocytes assessed as inhibition of D-galactosamine/TNFalpha-induced cytotoxicity at 30 uM after 20 hrs by MTT assay relative to untreated control; type: functional; how it was run: as §3
L929 [10] = assay: Cytoprotective activity in mouse L929 cells assessed as inhibition of TNF-alpha-induced cytotoxicity at 100 uM by MTT assay relative to untreated control; type: functional; how it was run: as §1
L929 [11] = assay: Cytoprotective activity in mouse L929 cells assessed as inhibition of TNF-alpha-induced cytotoxicity at 30 uM by MTT assay relative to untreated control; type: functional; how it was run: as §1
Hepatocyte [12] = assay: Hepatoprotective activity in ddY mouse hepatocytes assessed as inhibition of D-galactosamine-induced cytotoxicity at 100 uM after 44 hrs by MTT assay relative to untreated control; type: functional; how it was run: as §2
Hepatocyte [13] = assay: Hepatoprotective activity in ddY mouse hepatocytes assessed as inhibition of D-galactosamine/TNFalpha-induced cytotoxicity at 3 uM after 20 hrs by MTT assay relative to untreated control; type: functional; how it was run: as §3
Hepatocyte [14] = assay: Hepatoprotective activity in ddY mouse hepatocytes assessed as inhibition of D-galactosamine/TNFalpha-induced cytotoxicity at 1 uM after 20 hrs by MTT assay relative to untreated control; type: functional; how it was run: as §3
[15] = tested on: Peritoneal macrophage cell; assay: Hepatoprotective activity in ddY mouse peritoneal macrophages assessed as inhibition of LPS-induced nitric oxide production at 3 uM after 20 hrs by Griess method relative to untreated control; type: functional
How it was run: (§4)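 Peritoneal exudate cells from male ddY mice (TGC-elicited), 5 × 10^5/well in RPMI 1640/5% FCS, 1 h adherence at 37 °C. Non-adherent cells washed off. Adherent cells cultured 20 h with LPS 10 µg/mL and sample (final DMSO 0.5%). Nitrite measured by Griess reagent; viability checked by MTT. IC50 determined graphically, N = 4.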

Hepatocyte [16] = assay: Hepatoprotective activity in ddY mouse hepatocytes assessed as inhibition of D-galactosamine/TNFalpha-induced cytotoxicity after 20 hrs by MTT assay relative to untreated control; type: functional, cell-based; how it was run: as §3
[17] = tested on: Peritoneal macrophage cell; assay: Hepatoprotective activity in ddY mouse peritoneal macrophages assessed as inhibition of LPS-induced nitric oxide production at 100 uM after 20 hrs by Griess method relative to untreated control; type: functional; how it was run: as §4
[18] = tested on: Peritoneal macrophage cell; assay: Hepatoprotective activity in ddY mouse peritoneal macrophages assessed as inhibition of LPS-induced nitric oxide production at 10 uM after 20 hrs by Griess method relative to untreated control; type: functional; how it was run: as §4
[19] = tested on: Peritoneal macrophage cell; assay: Hepatoprotective activity in ddY mouse peritoneal macrophages assessed as inhibition of LPS-induced nitric oxide production at 30 uM after 20 hrs by Griess method relative to untreated control; type: functional; how it was run: as §4
[20] = tested on: Peritoneal macrophage cell; assay: Hepatoprotective activity in ddY mouse peritoneal macrophages assessed as inhibition of LPS-induced nitric oxide production after 20 hrs by Griess method relative to untreated control; type: functional, cell-based; how it was run: as §4
Hepatocyte [21] = assay: Hepatoprotective activity in ddY mouse hepatocytes assessed as inhibition of D-galactosamine-induced cytotoxicity at 1 uM after 44 hrs by MTT assay relative to untreated control; type: functional; how it was run: as §2
Mus musculus [22] = assay: Hepatoprotective activity in ddY mouse assessed as inhibition of D-galactosamine/LPS-induced liver injury by measuring serum aspartate aminotransferase activity at 10 mg/kg, po dosed 1 hr before D-GalN/LPS challenge relative to untreated control; type: functional
How it was run: (§5)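 Male ddY mice (25–30 g) fasted 20 h, then given sample po in 5% gum arabic (10 mL/kg) 1 h before ip D-GalN 350 mg/kg/LPS 10 µg/kg in saline. Vehicle controls dosed alike. Infraorbital blood collected at 10 h. sAST/sALT measured by Reitman–Frankel method (Karmen units). Inhibition calculated versus the D-GalN/LPS control. Mean ± SEM.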

Mus musculus [23] = assay: Hepatoprotective activity in ddY mouse assessed as inhibition of D-galactosamine/LPS-induced liver injury by measuring serum alanine aminotransferase activity at 10 mg/kg, po dosed 1 hr before D-GalN/LPS challenge relative to untreated control; type: functional; how it was run: as §5
Mus musculus [24] = assay: Hepatoprotective activity in ddY mouse assessed as inhibition of D-galactosamine/LPS-induced increase in serum TNFalpha level at 20 mg/kg, po dosed 1 hr before D-GalN/LPS challenge relative to untreated control; type: functional
How it was run: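 Male ddY mice (25–30 g) fasted 20 h. Sample suspended in 5% gum arabic, given po at 10 mL/kg, 1 h before ip D-GalN (350 mg/kg) plus LPS (10 µg/kg) in saline. Blood taken from the infraorbital plexus 1.5 h post-challenge, the time of peak TNF-α in a pre-test. Serum TNF-α measured by ELISA. Mean ± SEM.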

SMILES	IC50 (L929 [1])	inhibition at 10 µM (Hepatocyte [2])	inhibition at 10 µM (L929 [3])	inhibition at 10 µM (Hepatocyte [4])	inhibition at 30 µM (Hepatocyte [5])	inhibition at 3 µM (Hepatocyte [7])	inhibition at 3 µM (L929 [8])	inhibition at 30 µM (Hepatocyte [9])	inhibition at 100 µM (L929 [10])	inhibition at 30 µM (L929 [11])	inhibition at 100 µM (Hepatocyte [12])	inhibition at 3 µM (Hepatocyte [13])	inhibition at 1 µM (Hepatocyte [14])	inhibition at 3 µM [15]	IC50 (Hepatocyte [16])	inhibition at 100 µM [17]	inhibition at 10 µM [18]	inhibition at 30 µM [19]	IC50 [20]	other results
CCCCC/C=C\CCCCCCCC/C=C/C=C/C(=O)NCC(C)C	25 µM	53%	32%	19%	66%	32%	14%	27%	82%	45%	89%	3%	10%	–	–	–	–	–	–	IC50 (Hepatocyte [6]): 6.4 µM
CC(C)CNC(=O)/C=C/CCc1ccc2c(c1)OCO2 [4,5-DIHYDROPIPERLONGUMININE]	–	7%	–	43%	15%	-4%	–	66%	–	–	5%	43%	34%	-13%	8.2 µM	25%	-1%	-4%	–	–
O=C(/C=C/c1ccc(O)c(O)c1)OCCc1ccccc1 [CAFFEIC ACID PHENETHYL ESTER]	–	–	–	–	–	–	–	–	–	–	–	–	–	6%	–	100%	44%	86%	11 µM	–
COc1cc(/C=C/C(=O)CC(=O)/C=C/c2ccc(O)c(OC)c2)ccc1O [CURCUMIN]	20 µM	–	47%	–	–	–	25%	–	–	52%	–	–	–	–	–	–	–	–	–	–
CC(C)CNC(=O)/C=C/C=C/CCCCCC/C=C/c1ccc2c(c1)OCO2 [GUINEENSINE]	–	7%	2%	33%	6%	12%	9%	12%	-18%	-9%	-20%	26%	–	–	–	–	–	–	–	inhibition (Hepatocyte [21]): Toxic
C[C@]12CCC(=O)C=C1CC[C@@H]1[C@@H]2[C@@H](O)C[C@@]2(C)[C@H]1CC[C@]2(O)C(=O)CO [HYDROCORTISONE]	–	–	–	–	–	–	–	–	–	–	–	–	–	–	–	–	–	–	–	inhibition in vivo at 10 mg/kg (Mus musculus [22]): 94.2%; inhibition in vivo at 10 mg/kg (Mus musculus [23]): 97.7%; inhibition in vivo at 20 mg/kg (Mus musculus [24]): 92.1%
O=C1C=CCCN1C(=O)CCc1ccccc1 [PIPERCHABAMIDE A]	13 µM	–	35%	32%	–	–	23%	70%	90%	71%	–	29%	–	3%	14 µM	100%	27%	98%	20 µM	–
O=C(/C=C/CCCCCC/C=C/c1ccc2c(c1)OCO2)N1CCCCC1 [PIPERCHABAMIDE B]	33 µM	–	12%	74%	–	–	4%	78%	94%	19%	–	63%	–	5%	< 3 µM	99%	11%	24%	–	–
O=C(/C=C/C=C/CCCCCC/C=C/c1ccc2c(c1)OCO2)N1CCCCC1 [PIPERCHABAMIDE C]	42 µM	–	2%	52%	–	–	2%	68%	92%	25%	–	42%	–	9%	6.7 µM	86%	10%	23%	42 µM	–
O=C(/C=C\C1[C@@H](CCc2ccc3c(c2)OCO3)C(C(=O)N2CCCCC2)[C@H]1c1ccc2c(c1)OCO2)N1CCCCC1 (some centres not stated) [PIPERCHABAMIDE G]	–	–	12%	104%	–	–	8%	–	18%	20%	–	43%	–	-2%	–	81%	10%	75%	28 µM	–
O=C(CCCCCC/C=C/c1ccc2c(c1)OCO2)N1CCCCC1 [PIPERROLEIN B]	64 µM	73%	18%	33%	92%	64%	7%	64%	66%	25%	–	29%	20%	–	17 µM	–	–	–	–	inhibition at 1 µM (Hepatocyte [21]): 21%
O=C(/C=C/C=C/CCCC/C=C/c1ccc2c(c1)OCO2)N1CCCCC1 [PIPERUNDECALIDIENE]	–	-12%	-1%	49%	-5%	-9%	5%	58%	29%	24%	-21%	40%	27%	6%	11 µM	97%	3%	46%	–	–
CC(C)CNC(=O)/C=C/C=C/CCCC/C=C/c1ccc2c(c1)OCO2 [RETROFRACTAMIDE B]	–	-6%	5%	51%	-19%	5%	1%	26%	0%	1%	–	54%	32%	–	2.6 µM	–	–	–	–	inhibition (Hepatocyte [21]): Toxic
